Experimental data taken from ChEMBL document CHEMBL4304758, “Development of Peptide-Based Sirtuin Defatty-Acylase Inhibitors Identified by the Fluorescence Probe, SFP3, That Can Efficiently Measure Defatty-Acylase Activity of Sirtuin” (J Med Chem, 2019).
Structures can show the parent of a compound that is named as a salt. Active and inactive are the calls of the source. The rule behind the calls is not given here. Residues, ends and D or L forms follow the SMILES beside them. *: point of attachment. Phenylacetyl(4-E-phenylazo) = O=C(Cc1ccc(/N=N/c2ccccc2)cc1)*; X5 = CCN(CC)c1ccc(/N=N/c2ccc(CC(=O)*)cc2)cc1; X3 = CN(C)c1ccc(/N=N/c2ccc(CCC(=O)*)cc2)cc1; X2 = CN(C)c1ccc(/N=N/c2ccc(C(=O)*)cc2)cc1; Tfa = O=C(C(F)(F)F)*

Assays:
[1] = target: T1, NAD-dependent protein deacetylase sirtuin-1 (Homo sapiens) (UniProt Q96EB6); experiment: Inhibition of recombinant human C-terminal His6-tagged SIRT1 (Met1 to Ser747 residues) defatty-acylase activity expressed in Escherichia coli at 2 uM using SFP3 as substrate measured at 5 mins interval for 60 mins in presence of NAD+ by fluorescence assay relative to control
T1 sequence (whole entry): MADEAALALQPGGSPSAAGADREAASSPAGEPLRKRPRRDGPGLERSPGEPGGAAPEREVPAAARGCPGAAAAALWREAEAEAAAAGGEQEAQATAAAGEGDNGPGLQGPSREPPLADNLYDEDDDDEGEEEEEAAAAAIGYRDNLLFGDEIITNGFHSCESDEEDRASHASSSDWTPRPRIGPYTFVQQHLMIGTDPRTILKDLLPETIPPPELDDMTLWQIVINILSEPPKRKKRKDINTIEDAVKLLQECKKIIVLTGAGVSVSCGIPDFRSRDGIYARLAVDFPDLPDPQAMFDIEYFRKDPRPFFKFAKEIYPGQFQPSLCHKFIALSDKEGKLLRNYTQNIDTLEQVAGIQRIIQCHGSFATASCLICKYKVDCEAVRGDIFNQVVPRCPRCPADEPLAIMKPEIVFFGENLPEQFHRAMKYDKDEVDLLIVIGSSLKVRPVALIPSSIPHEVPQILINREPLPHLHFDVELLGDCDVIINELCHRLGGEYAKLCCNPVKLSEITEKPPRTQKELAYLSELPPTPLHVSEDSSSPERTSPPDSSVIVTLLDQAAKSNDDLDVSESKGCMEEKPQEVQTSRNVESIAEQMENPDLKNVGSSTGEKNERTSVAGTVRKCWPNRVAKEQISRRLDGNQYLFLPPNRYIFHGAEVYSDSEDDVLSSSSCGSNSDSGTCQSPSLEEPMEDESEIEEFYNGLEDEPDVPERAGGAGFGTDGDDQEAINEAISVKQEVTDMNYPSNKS

[2] = target: T2, NAD-dependent protein deacetylase sirtuin-3, mitochondrial (Homo sapiens) (UniProt Q9NTG7); experiment: Inhibition of recombinant human SIRT3 (118 to 399 residues) defatty-acylase activity expressed in Escherichia coli at 2 uM using SFP3 as substrate measured at 5 mins interval for 60 mins in presence of NAD+ by fluorescence assay relative to control
T2 sequence (whole entry): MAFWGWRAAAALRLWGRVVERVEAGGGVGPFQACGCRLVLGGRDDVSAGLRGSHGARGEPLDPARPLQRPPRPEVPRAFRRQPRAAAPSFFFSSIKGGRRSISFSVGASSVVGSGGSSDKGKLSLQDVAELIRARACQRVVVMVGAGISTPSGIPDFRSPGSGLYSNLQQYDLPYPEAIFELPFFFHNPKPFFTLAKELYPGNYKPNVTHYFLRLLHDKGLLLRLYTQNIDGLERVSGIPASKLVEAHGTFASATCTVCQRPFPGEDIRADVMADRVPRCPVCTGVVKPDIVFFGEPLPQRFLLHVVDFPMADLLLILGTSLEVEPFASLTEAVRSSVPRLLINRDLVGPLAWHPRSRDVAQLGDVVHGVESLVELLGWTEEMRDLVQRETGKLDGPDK
Outline: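 SIRT3 at 60 nM final with 2.5 μM SFP3 and 500 μM NAD⁺ in Tris-HCl pH 8.0, 150 mM NaCl, 1 mM DTT, 0.05% Triton X-100. Final DMSO 0.2%, or 0.5% for AGK2/NAM. Fluorescence Ex 485/Em 535 nm every 5 min for 60 min at 37 °C. n = 3.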

[3] = target: NAD-dependent protein deacylase sirtuin-6 (Homo sapiens) (UniProt Q8N6T7); experiment: Inhibition of recombinant human N-terminal polyhis-tagged SIRT6 (1 to 355 residues) defatty-acylase activity expressed in Escherichia coli at 2 uM using SFP3 as substrate measured at 5 mins interval for 60 mins in presence of NAD+ by fluorescence assay relative to control
Sequence of NAD-dependent protein deacylase sirtuin-6 (Homo sapiens) (Q8N6T7 whole entry, the tested form may be a part): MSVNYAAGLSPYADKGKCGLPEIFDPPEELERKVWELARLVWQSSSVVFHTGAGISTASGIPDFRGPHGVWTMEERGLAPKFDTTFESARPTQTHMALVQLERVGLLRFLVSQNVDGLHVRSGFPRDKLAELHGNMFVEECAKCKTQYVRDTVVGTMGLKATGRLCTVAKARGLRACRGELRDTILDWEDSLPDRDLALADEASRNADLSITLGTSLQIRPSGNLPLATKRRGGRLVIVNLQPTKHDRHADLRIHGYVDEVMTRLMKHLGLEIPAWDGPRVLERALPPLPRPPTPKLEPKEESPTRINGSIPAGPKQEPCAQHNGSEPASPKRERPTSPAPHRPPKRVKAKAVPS

[4] = target: T1, NAD-dependent protein deacetylase sirtuin-1 (Homo sapiens); experiment: Inhibition of recombinant human C-terminal His6-tagged SIRT1 (Met1 to Ser747 residues) demyristoylase activity expressed in Escherichia coli at 1 uM using p53(Myr)-AMC as substrate measured after 3 hrs in presence of NAD+ and trypsin by fluorescence assay relative to control
Outline: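 SIRT1 at 14 nM final with 50 μM p53(Myr)-AMC and 500 μM NAD⁺ in Tris-HCl pH 8.0/NaCl/DTT/Triton buffer, 0.5% DMSO, 3 h at room temperature. Trypsin (100 nM final) plus nicotinamide (1 mM final) then added. Fluorescence Ex 355/Em 460 nm read every 5 min for 20 min at 37 °C. n = 3.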

[5] = target: T2, NAD-dependent protein deacetylase sirtuin-3, mitochondrial (Homo sapiens); experiment: Inhibition of recombinant human SIRT3 (118 to 399 residues) demyristoylase activity expressed in Escherichia coli at 1 uM using p53(Myr)-AMC as substrate measured after 3 hrs in presence of NAD+ and trypsin by fluorescence assay relative to control
Outline: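 SIRT3 at 120 nM with 50 μM p53(Myr)-AMC and 500 μM NAD⁺ in Tris-HCl pH 8.0/NaCl/DTT/Triton buffer, 0.5% DMSO, 3 h at room temperature. Trypsin (100 nM) plus nicotinamide (1 mM) then added. Fluorescence Ex 355/Em 460 nm every 5 min for 20 min at 37 °C. n = 3.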

[6] = system: HeLa; experiment: Cytotoxicity against human HeLa cells assessed as reduction in cell viability at 50 uM measured after 72 hrs by CCK8 assay; assay type: functional, cell-based
Outline: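 HeLa cells, 1.0 × 10⁴ per well on PLL-coated plates, grown overnight in DMEM with 10% FBS and penicillin/streptomycin, 37 °C, 5% CO₂. Compounds added in DMEM (2% DMSO stock), range 1.56–50 μM final, for 72 h. CCK-8 reagent then 2 h at 37 °C, absorbance read at 450 nm. DMSO control.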

[7] = target: T3, NAD-dependent protein deacetylase sirtuin-2 (Homo sapiens) (UniProt Q8IXJ6); experiment: Inhibition of recombinant human SIRT2 defatty-acylase activity at 2 uM using SFP3 as substrate measured at 5 mins interval for 60 mins in presence of NAD+ by fluorescence assay relative to control
T3 sequence (whole entry): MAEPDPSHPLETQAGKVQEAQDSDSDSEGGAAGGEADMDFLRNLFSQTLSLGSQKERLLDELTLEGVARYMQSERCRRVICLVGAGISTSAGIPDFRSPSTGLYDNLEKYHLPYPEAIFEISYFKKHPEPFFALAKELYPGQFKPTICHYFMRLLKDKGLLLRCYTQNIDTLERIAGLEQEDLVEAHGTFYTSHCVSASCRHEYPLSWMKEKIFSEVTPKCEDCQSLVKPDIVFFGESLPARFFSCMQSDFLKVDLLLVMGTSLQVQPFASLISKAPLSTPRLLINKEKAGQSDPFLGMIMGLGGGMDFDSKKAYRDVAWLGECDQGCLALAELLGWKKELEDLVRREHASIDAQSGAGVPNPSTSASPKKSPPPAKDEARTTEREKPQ

[8] = target: T3, NAD-dependent protein deacetylase sirtuin-2 (Homo sapiens); experiment: Inhibition of recombinant human SIRT2 demyristoylase activity at 1 uM using p53(Myr)-AMC as substrate measured after 3 hrs in presence of NAD+ and trypsin by fluorescence assay relative to control
[9] = target: T3, NAD-dependent protein deacetylase sirtuin-2 (Homo sapiens); experiment: Inhibition of recombinant human SIRT2 demyristoylase activity using H4K16-Myr as substrate measured after 2 hrs in presence of NAD+ by HPLC analysis
Outline: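 H4K16-Myr at 100 μM with 500 μM NAD⁺ and 175 nM SIRT2 in Tris-HCl pH 8.0/NaCl/Triton buffer without DTT, 0.5% DMSO, 2 h at 37 °C. Inhibitors at 0.1–10 μM; AGK2 at 50 μM, NAM at 500 μM. Stopped with HCl/MeOH. Demyristoylated H4K16 product measured by HPLC at 280 nm. Percent inhibition, n = 3.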

[10] = target: T3, NAD-dependent protein deacetylase sirtuin-2 (Homo sapiens); experiment: Inhibition of recombinant human SIRT2 deacylation activity using H4K16-Ac as substrate measured after 30 mins in presence of NAD+ by HPLC analysis
Outline: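 H4K16-Ac peptide at 100 μM with 500 μM NAD⁺ and 175 nM SIRT2 in Tris-HCl pH 8.0/NaCl/Triton buffer lacking DTT, 0.5% DMSO, 30 min at 37 °C. Inhibitors at 0.01–10 μM. Stopped with HCl in MeOH. Deacetylated product quantified by reversed-phase HPLC at 280 nm.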

[11] = target: T3, NAD-dependent protein deacetylase sirtuin-2 (Homo sapiens); experiment: Time-dependent inhibition of recombinant human SIRT2 defatty-acylase activity at 62.5 to 1000 nM using SFP3 as substrate measured at 5 mins interval for 60 mins in presence of NAD+ by fluorescence assay

CCCCCCCCCCCCCC(=S)NCCCC[C@H](NC(=O)OCc1ccccc1)C(=O)Nc1ccccc1
inhibition [1]: 0.81%
inhibition [2]: -0.9%
inhibition [3]: -3.3%
inhibition [4]: 2.7%
inhibition [5]: -1.2%
Activity [6]: Active

CC[C@H](C)[C@H](NC(C)=O)C(=O)N[C@@H](CCCCNC(=O)Cc1ccc(/N=N/c2ccccc2)cc1)C(=O)N[C@@H](CCCNC(=N)N)C(N)=O
inhibition [3]: 28%

C[C@H](NC(=O)[C@H](CCCCNC(=O)Cc1ccc(/N=N/c2ccc(O)cc2)cc1)NC(=O)OCc1ccccc1)C(N)=O
inhibition [7]: 18%
inhibition [8]: 5.3%
inhibition [1]: 8.8%
inhibition [2]: 5.9%
inhibition [3]: 3.8%
inhibition [4]: 20%
inhibition [5]: 2.6%

C[C@H](NC(=O)[C@H](CCCCNC(=O)Cc1ccc(/N=N/c2ccc(OCCc3ccccc3)cc2)cc1)NC(=O)OCc1ccccc1)C(N)=O
inhibition [7]: 1.4%
inhibition [8]: 2.9%
inhibition [1]: 2%
inhibition [2]: 7%
inhibition [3]: -0.32%
inhibition [4]: 6.3%
inhibition [5]: -0.13%

C[C@H](NC(=O)[C@H](CCCCNC(=O)Cc1ccc(/N=N/c2ccc(OCc3ccccc3)cc2)cc1)NC(=O)OCc1ccccc1)C(N)=O
inhibition [7]: 13%
inhibition [8]: 3.2%
inhibition [1]: 1.3%
inhibition [2]: -0.08%
inhibition [3]: -7.4%
inhibition [4]: 2.8%
inhibition [5]: 5.6%

Cc1cc(C)nc(SCC(=O)Nc2ncc(Cc3cccc4ccccc34)s2)n1
inhibition [3]: -2.2%

CC[C@H](C)[C@H](NC(=O)[C@H](CCCNC(=N)N)NC(C)=O)C(=O)N[C@@H](CCCCNC(=O)Cc1ccc(/N=N/c2ccccc2)cc1)C(=O)N[C@@H](CCCNC(=N)N)C(=O)N[C@@H](Cc1ccc(O)cc1)C(N)=O (Ac-RIK(Phenylacetyl(4-E-phenylazo))RY-NH2)
inhibition [9]: Dose-dependent effect
inhibition [10]: Dose-dependent effect
inhibition [3]: 32%
Activity [6]: inactive

CC[C@H](C)[C@H](NC(=O)[C@H](CCCNC(=N)N)NC(C)=O)C(=O)N[C@@H](CCCCNC(=O)C(F)(F)F)C(=O)N[C@@H](CCCNC(=N)N)C(=O)N[C@@H](Cc1ccc(O)cc1)C(N)=O (Ac-RIK(Tfa)RY-NH2)
inhibition [1]: 16%
inhibition [3]: 3.1%
inhibition [4]: 32%
inhibition [5]: 58%

CC[C@H](C)[C@H](NC(=O)[C@H](CCCNC(=N)N)NC(C)=O)C(=O)N[C@@H](CCCCNC(=O)c1ccc(/N=N/c2ccc(N(C)C)cc2)cc1)C(=O)N[C@@H](CCCNC(=N)N)C(=O)N[C@@H](Cc1ccc(O)cc1)C(N)=O (Ac-RIK(X2)RY-NH2)
TDI [11]: inactive
inhibition [1]: 22%
inhibition [3]: 13%
inhibition [4]: 42%
inhibition [5]: 34%

CC[C@H](C)[C@H](NC(=O)[C@H](CCCNC(=N)N)NC(C)=O)C(=O)N[C@@H](CCCCNC(=O)CCc1ccc(/N=N/c2ccc(N(C)C)cc2)cc1)C(=O)N[C@@H](CCCNC(=N)N)C(=O)N[C@@H](Cc1ccc(O)cc1)C(N)=O (Ac-RIK(X3)RY-NH2)
TDI [11]: inactive
inhibition [8]: 23%
inhibition [3]: 13%
inhibition [4]: 42%
inhibition [5]: 11%

CC[C@H](C)[C@H](NC(=O)[C@H](CCCNC(=N)N)NC(C)=O)C(=O)N[C@@H](CCCCNC(=O)Cc1ccc(/N=N/c2ccc(N(CC)CC)cc2)cc1)C(=O)N[C@@H](CCCNC(=N)N)C(=O)N[C@@H](Cc1ccc(O)cc1)C(N)=O (Ac-RIK(X5)RY-NH2)
inhibition [3]: 28%

CC[C@H](C)[C@H](NC(=O)[C@@H](NC(=O)[C@H](CCCCNC(=O)Cc1ccc(/N=N/c2ccccc2)cc1)NC(=O)[C@H](CC(=O)O)NC(=O)[C@H](CO)NC(C)=O)[C@@H](C)O)C(N)=O (Ac-SDK(Phenylacetyl(4-E-phenylazo))TI-NH2)
inhibition [8]: 17%
inhibition [1]: 18%
inhibition [2]: 14%
inhibition [3]: 2.6%
inhibition [4]: 31%
inhibition [5]: 5.6%

CC[C@H](C)[C@H](NC(=O)[C@@H](NC(=O)[C@H](CCCCNC(=O)c1ccc(/N=N/c2ccc(N(C)C)cc2)cc1)NC(=O)[C@H](CC(=O)O)NC(=O)[C@H](CO)NC(C)=O)[C@@H](C)O)C(N)=O (Ac-SDK(X2)TI-NH2)
inhibition [7]: 7.8%
inhibition [8]: 2%
inhibition [1]: 8.9%
inhibition [2]: 10%
inhibition [3]: 11%
inhibition [4]: 3.2%
inhibition [5]: -1.1%

CC[C@H](C)[C@H](NC(=O)[C@H](CCCCNC(=O)Cc1ccc(/N=N/c2ccccc2)cc1)NC(=O)[C@@H](NC(C)=O)C(C)C)C(=O)N[C@@H](CCCCN)C(=O)N[C@@H](CCCCN)C(N)=O (Ac-VK(Phenylacetyl(4-E-phenylazo))IKK-NH2)
inhibition [3]: 0.64%
